The values that follow come from ChEMBL document CHEMBL4613270, “Structure-Activity Relationship Study Enables the Discovery of a Novel Berberine Analogue as the RXRα Activator to Inhibit Colon Cancer” (J Med Chem, 2020).

The target of data set [1] is T1, Retinoic acid receptor RXR-alpha (Homo sapiens) (UniProt P19793).
T1 sequence (whole entry): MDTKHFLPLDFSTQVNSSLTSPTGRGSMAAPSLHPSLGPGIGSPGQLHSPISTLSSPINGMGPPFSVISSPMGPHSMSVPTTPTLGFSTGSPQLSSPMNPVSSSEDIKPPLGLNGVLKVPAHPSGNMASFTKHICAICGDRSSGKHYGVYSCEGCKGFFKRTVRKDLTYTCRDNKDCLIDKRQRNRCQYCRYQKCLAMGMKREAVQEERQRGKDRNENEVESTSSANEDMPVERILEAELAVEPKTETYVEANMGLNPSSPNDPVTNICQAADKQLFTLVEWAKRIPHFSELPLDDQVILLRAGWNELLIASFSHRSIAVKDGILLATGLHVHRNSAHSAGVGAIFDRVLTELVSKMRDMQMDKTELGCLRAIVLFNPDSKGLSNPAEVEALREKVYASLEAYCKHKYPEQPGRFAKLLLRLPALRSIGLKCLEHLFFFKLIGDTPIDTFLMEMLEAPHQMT
In words: Activation of RXRalpha (unknown origin) expressed in human HCT116 cells co-expressing beta-catenin and c-Cbl assessed as induction of beta-caten interaction with c-Cbl at 30 to 60 uM incubated for 15 hrs by mammalian two-hybrid assay. The following applies: HCT-116. The class given is cell-based. The procedure, abridged: (§1)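 Mammalian two-hybrid: cells co-transfected by lipofection with pBIND-β-catenin/S33Y plus pACT-RXRα (RXRα–β-catenin) or pACT-c-Cbl (β-catenin–c-Cbl); 20 h after transfection, compound added for 15 h; cells lysed in passive lysis buffer, 4 °C, 1 h; firefly and Renilla luciferase read by dual-luciferase kit.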

For data set [2], the target named is T1, Retinoic acid receptor RXR-alpha (Homo sapiens). In words: Activation of RXRalpha in human KM12C cells assessed as reduction in c-Myc mRNA expression at 25 to 50 uM incubated for 15 hrs by real-time PCR analysis. Format: cell-based.
A short description of data set [3]: Toxicity in BALB/c mouse xenografted with human KM12C cells assessed as effect on biochemical parameter by measuring triglyceride level at 100 mg/kg, ig dosed daily for 15 days by automatic chemistry analyzer based analysis (reference value: 0.96 +/- 0.056 mmol/L). The class given is organism-based. The note with it: in vivo, po, 360 h.
Data set [4] deals with T1, Retinoic acid receptor RXR-alpha (Homo sapiens). In words: Activation of RXRalpha in human HCT116 cells assessed as inhibition of Wnt/beta-catenin-dependent transcriptional activity at 30 to 60 uM incubated for 15 hrs by TOP/FOP luciferase assay. The class given is cell-based. The note with it: HCT-116. The procedure, abridged:
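TOP/FOP reporter: cells co-transfected by lipofection with pRL-TK plus TOPflash or FOPflash; compound added 20 h after transfection for 15 h; passive lysis at 4 °C, 1 h; firefly and Renilla luciferase measured by dual-luciferase assay.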

Data set [5] shares this target. In words: In-vivo activation of RXRalpha in BALB/c mouse xenografted with human KM12C cells assessed as increase in p21 (WAF1/CIP1) mRNA expression at 100 mg/kg, ig dosed daily for 15 days by real-time PCR analysis. Format: functional, organism-based.
Data set [6] shares this target. In words: Activation of RXRalpha in human HCT116 cells assessed as reduction in c-Myc protein expression at 30 to 60 uM incubated for 15 hrs by Western blot analysis. The class given is cell-based. The note with it: HCT-116.
Data set [7] in a line: Toxicity in BALB/c mouse xenografted with human KM12C cells assessed as effect on biochemical parameter by measuring ALT level at 100 mg/kg, ig dosed daily for 15 days by automatic chemistry analyzer based analysis (reference value: 24.18 +/- 0.77 U/L). The following applies: in vivo, po, 360 h. The class given is organism-based.
Data set [8] concerns the target T1, Retinoic acid receptor RXR-alpha (Homo sapiens). The data set is described as follows: Activation of RXRalpha in human KM12C cells assessed as reduction in Cdc2 protein expression at 25 to 50 uM incubated for 15 hrs by Western blot analysis. The class given is cell-based.
Data set [9] has the same target. The data set is described as follows: Activation of RXRalpha in human KM12C cells assessed as reduction in c-Myc protein expression at 25 to 50 uM incubated for 15 hrs by Western blot analysis. Format: cell-based.
Data set [10] has the same target. The data set is described as follows: In-vivo activation of RXRalpha in BALB/c mouse xenografted with human KM12C cells assessed as reduction in c-Myc mRNA expression at 100 mg/kg, ig dosed daily for 15 days by real-time PCR analysis. Format: functional, organism-based. An outline of the steps: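 KM12C cells (1×10^6 per mouse in 100 μL HBSS) injected subcutaneously into both flanks of nude mice; after seven days, randomized to three groups, dosed intragastrically once daily for 15 days with vehicle (CMC-Na) or 100 mg/kg compound; mice euthanized and tumors removed for analysis.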

Data set [11] has the same target. The data set is described as follows: Activation of RXRalpha in human HCT116 cells assessed as reduction in Cdc2 mRNA expression at 30 to 60 uM incubated for 15 hrs by real-time PCR analysis. The note with it: HCT-116. The class given is cell-based.
Data set [12] shares this target. In words: Activation of RXRalpha in human SW620 cells assessed as induction of beta-catenin protein degradation at 40 to 80 uM incubated for 15 hrs by Western blot analysis. The class given is cell-based. The following applies: SW-620.
Data set [13] shares this target. In words: Activation of RXRalpha (unknown origin) expressed in human KM12C cells co-expressing beta-catenin assessed as induction of RXRalpha interaction with beta-catenin at 25 to 50 uM incubated for 15 hrs by mammalian two-hybrid assay. Format: cell-based. The procedure, abridged:
as §1

Data set [14] has the same target. The data set is described as follows: Activation of RXRalpha in human KM12C cells assessed as increase in p21 (WAF1/CIP1) protein expression at 25 to 50 uM incubated for 15 hrs by Western blot analysis. The class given is cell-based.
A short description of data set [15]: Toxicity in human HIEC6 cells assessed a reduction in cell viability at 6.25 to 100 uM incubated for 15 hrs by MTT assay. Format: cell-based. The procedure, abridged:
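HIEC-6 cells grown in MEM with 4% FBS, HEPES, GlutaMAX and 10 ng/mL EGF. MEF cells grown in DMEM high glucose with 10% FBS. Cells plated at 1×10⁴ per well and treated with a concentration series for 15 h. Viability read by MTT: 4 h at 37 °C, DMSO solubilization, absorbance at 570 nm.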

The target in data set [16] is T1, Retinoic acid receptor RXR-alpha (Homo sapiens). The data set is described as follows: Activation of RXRalpha in human SW620 cells assessed as increase transactivational activity on RXRE at 40 to 80 uM incubated for 15 hrs by luciferase reporter gene assay. Format: cell-based. The note with it: SW-620. The procedure, abridged: (§2)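 Endogenous RXRα transactivation on an RXRE luciferase reporter, lipofection-transfected; compound added 20 h post-transfection for 15 h; lysis in passive lysis buffer at 4 °C, 1 h; firefly and Renilla luciferase activities read by dual-luciferase assay.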

A short description of data set [17]: Hepatotoxicity in BALB/c mouse xenografted with human KM12C cells assessed as induction of hepatomegaly by measuring body weight ratio at 100 mg/kg, ig dosed daily for 15 days. Format: toxicity, organism-based. The note with it: in vivo, po, 360 h.
The target of data set [18] is T1, Retinoic acid receptor RXR-alpha (Homo sapiens). In words: Activation of RXRalpha in human SW620 cells assessed as […] in PCNA protein expression at 40 to 80 uM incubated for 15 hrs by Western blot analysis. The class given is cell-based. The note with it: SW-620.
Data set [19] has the same target. In words: Activation of RXRalpha in human HCT116 cells assessed as increase transactivational activity on RXRE at 30 to 60 uM incubated for 15 hrs by luciferase reporter gene assay. Format: cell-based. The note with it: HCT-116. The procedure, abridged: as §2
Data set [20] is described as follows: Hepatotoxicity in BALB/c mouse xenografted with human KM12C cells assessed as induction of hepatocellular morphology damage at 100 mg/kg, ig dosed daily for 15 days by H and E staining. The class given is toxicity, organism-based. The following applies: in vivo, po, 360 h.
For data set [21], the target named is T1, Retinoic acid receptor RXR-alpha (Homo sapiens). In words: Activation of RXRalpha in human KM12C cells assessed as reduction in Cdc2 mRNA expression at 25 to 50 uM incubated for 15 hrs in presence of RXRalpha shRNA by real-time PCR analysis. The class given is cell-based.

Activity calls are given as the source filed them. The rule behind the calls is not given here.

With `COc1ccc2cc3[n+](cc2c1OC)CCc1cc2c(cc1-3)OCO2.[Cl-]` [BERBERINE CHLORIDE], the outcome in data set [1], in data set [2], in [4], in [5], in [6] and in data set [8] was Active. Besides, the result in [9], in data set [10], in [11], in data set [12], in data set [13] and in data set [14] was Active. Also, the Activity worked out at 0.77 mmol/L in [3] and 27.9 U/L in [7].
As to `COc1ccc2c(c1)CC[n+]1cc3c(OC)cccc3cc1-2.[Cl-]`, the outcome in [1], in data set [2], in data set [4], in [5], in [6] and in [8] was Active. Moreover, the result in data set [9], in [10], in data set [11], in data set [16], in data set [12] and in [18] was Active. Moreover, the result in data set [19], in data set [13] and in [14] was Active. Moreover, the Activity in data set [3] is given as 0.74 mmol/L; in data set [7] it was 27.2 U/L; in data set [15], “Non-Toxic”; in data set [17], “Non-Toxic”; in data set [20], “Non-Toxic”. In data set [21], the result was inactive.
